# Results published in article PMC11319934 (PNAS Nexus, 2024).
# Bridge positions count the residues as written; N and C are the ends. Square brackets hold non-standard residues; d marks the D form. Peptide text beside a SMILES is read from it. * marks the point of attachment. X1 = CN(C)c1ccc2c(-c3ccc(C(=O)*)cc3C(=O)[O-])c3ccc(=[N+](C)C)cc-3oc2c1; R5 = C=CCCC[C@@](C)(N)C(=O)O; S5 = C=CCCC[C@](C)(N)C(=O)O
# What was measured:
# [1] = biological target: T1, His-MYC3-FLAG (His6-SUMO-MYC3(44–238)-FLAG) (Arabidopsis thaliana, UniProt Q9FIP9); experiment: Fluorescence anisotropy; assay type: binding
# T1 sequence (Q9FIP9 44-238): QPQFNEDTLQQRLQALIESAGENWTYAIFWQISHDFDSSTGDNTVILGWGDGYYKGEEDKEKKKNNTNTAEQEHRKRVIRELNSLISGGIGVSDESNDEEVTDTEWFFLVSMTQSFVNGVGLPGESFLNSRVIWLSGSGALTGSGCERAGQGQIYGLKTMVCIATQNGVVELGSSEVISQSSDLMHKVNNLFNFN
# [2] = biological target: T2, biotin-MED25^CMIDM/His-MYC3-FLAG complex (Arabidopsis thaliana, UniProt Q9FIP9); experiment: AlphaLISA inhibitory assay MED25CMIDM/MYC3; assay type: biochemical
# T2 sequence (Q9FIP9 44-238): T1 sequence (Q9FIP9 44-238)
# In short: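 Competition AlphaLISA: biotin-MED25CMIDM (150 nM) with His-MYC3-FLAG (50 nM). TMR-conjugated test peptides titrated 0–3 µM to generate inhibition curves. Run in triplicate; mean and SD reported.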
# [3] = tested on: OPDA-responsive marker genes in Marchantia gemmalings; experiment: RT-qPCR of OPDA-responsive marker genes in M. polymorpha; assay type: in vivo, Marchantia polymorpha; conditions: 4 (10 µM) with OPDA (50 µM), 6 h
# [4] = tested on: A. thaliana seedlings (Col-0); experiment: Secondary metabolite quantification in A. thaliana; assay type: in vivo, Arabidopsis thaliana; conditions: Col-0 seedlings, 4 (10 µM) with MeJA (50 µM), 4 days, n = 4, LC/MS
# In short: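 7-day-old Col-0 seedlings treated 4 days with MeJA (50 µM) ± test compound (10 µM). Glucobrassicin (i-3ym) and p-coumaroyl agmatine accumulation quantified (n = 4). Experiment repeated three times; one-way ANOVA/Tukey's HSD, P < 0.01.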
# [5] = biological target: T3, His-EIN3-FLAG (His6-SUMO-EIN3(200–500)-FLAG) (Arabidopsis thaliana, UniProt O24606); experiment: Fluorescence anisotropy; assay type: binding
# T3 sequence (O24606 200-500): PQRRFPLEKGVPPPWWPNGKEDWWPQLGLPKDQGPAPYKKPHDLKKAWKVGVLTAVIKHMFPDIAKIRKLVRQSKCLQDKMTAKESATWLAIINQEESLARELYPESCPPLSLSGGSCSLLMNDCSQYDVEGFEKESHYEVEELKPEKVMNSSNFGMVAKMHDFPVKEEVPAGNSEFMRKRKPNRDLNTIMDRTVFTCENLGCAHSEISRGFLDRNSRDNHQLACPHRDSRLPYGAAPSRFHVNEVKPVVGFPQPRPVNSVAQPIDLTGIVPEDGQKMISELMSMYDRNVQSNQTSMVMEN
# In short: (§1)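 FA titration at 25°C in 20 mM Tris-HCl pH 8.0, 200 mM NaCl, 10% glycerol, 10% cOmplete EDTA-free, with 2-mercaptoethanol (EIN3/EIL1 family). Protein added dropwise to 100 nM TMR-labelled peptide; His-EIN3-FLAG titrated 0–2 µM. Anisotropy read at ex/em 543/573.5 nm. Each point is the average of three independent measurements. Apparent Kd obtained by nonlinear curve fitting.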
# [6] = tested on: A. thaliana seedlings (Col-0); experiment: Root growth of A. thaliana seedlings with MeJA; assay type: in vivo, Arabidopsis thaliana; conditions: Col-0 seedlings, co-treatment 4 (10 µM) with MeJA (50 µM), n = 15
# In short: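 Surface-sterilized Col-0 seeds stratified 2–3 days at 4°C. Grown on half-strength MS plates (2% sucrose, 0.4% gellan gum) with MeJA (50 µM) ± test compound (10 µM), under 16 h light (75 µmol m-2 s-1)/8 h dark at 22°C. Whole-seedling root length measured (n = 15). Repeated three times; one-way ANOVA/Tukey's HSD, P < 0.01.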
# [7] = tested on: His-MpMYC-Y-FLAG (MpMYC-Y(102-299)); experiment: Fluorescence anisotropy; assay type: binding, Marchantia polymorpha; conditions: ratio of Kd of 1 to Kd of the peptide
# In short: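 FA titration of 100 nM TMR-labelled peptide with His-MpMYC-Y-FLAG (0–2 µM), added dropwise. Conditions: 25°C, 20 mM Tris-HCl pH 8.0, 200 mM NaCl, 10% glycerol, 10% cOmplete EDTA-free, no 2-mercaptoethanol (MYC family). Read at ex/em 543/573.5 nm, triplicate points. Apparent Kd from nonlinear fitting; values compared as Kd ratios.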
# [8] = tested on: M. polymorpha gemmalings (Tak-1); experiment: Growth; assay type: in vivo, Marchantia polymorpha; conditions: Tak-1 gemmalings, 4 (10 µM) with OPDA (50 µM), n = 24
# In short: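 Tak-1 gemmalings grown 2 weeks on half-strength Gamborg's B5 with 1% agar, containing OPDA (50 µM) ± test compound (10 µM). Continuous light 50–60 µmol m-2 s-1, 22°C. Plant area measured in mm2 (n = 24). Experiment repeated three times; one-way ANOVA/Tukey's HSD, P < 0.01.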
# [9] = biological target: T4, His-EIL1-FLAG (Arabidopsis thaliana, UniProt Q9SLH0); experiment: Fluorescence anisotropy; assay type: binding
# T4 sequence (Q9SLH0 201-501): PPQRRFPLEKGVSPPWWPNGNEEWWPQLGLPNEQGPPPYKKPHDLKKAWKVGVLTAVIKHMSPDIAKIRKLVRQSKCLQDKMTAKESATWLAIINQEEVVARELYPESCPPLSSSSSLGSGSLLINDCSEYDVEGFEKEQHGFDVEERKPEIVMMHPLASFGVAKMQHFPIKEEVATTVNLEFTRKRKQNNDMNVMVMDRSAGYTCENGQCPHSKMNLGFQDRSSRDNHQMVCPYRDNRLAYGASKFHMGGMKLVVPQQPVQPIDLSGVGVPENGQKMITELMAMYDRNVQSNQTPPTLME
# In short: as §1
# [10] = tested on: JA-responsive marker genes in Arabidopsis seedlings; experiment: RT-qPCR of JA-responsive marker genes in A. thaliana; assay type: in vivo, Arabidopsis thaliana
# In short: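 Col-0 or mutant (e.g. myc234) seedlings grown at 22°C, 16 h light/8 h dark. At 7 days, treated in half-strength MS liquid medium with MeJA (50 µM) and/or test compound (10 µM). Exposure 2 h for AOS, OPR3, MYC2, ORA59 and 8 h for VSP2, PDF1.2, ACT. Total RNA extracted; oligo-dT-primed cDNA; RT-qPCR (n = 4). One-way ANOVA/Tukey's HSD.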
structure (smiles),measurement,setting,value
"CC[C@H](C)[C@H](NC(=O)[C@H](CCCCN)NC(=O)[C@H](CO)NC(=O)[C@@H](NC(=O)[C@]1(C)CCCC=CCCC[C@](C)(NC(=O)[C@H](CCCNC(=N)N)NC(=O)[C@H](Cc2ccccc2)NC(=O)[C@H](CO)NC(=O)[C@H](CCCNC(=N)N)NC(=O)[C@H](CCCNC(=N)N)NC(=O)[C@H](CCCNC(=N)N)NC(=O)[C@H](CC(=O)O)NC(=O)[C@H](CC(C)C)NC(=O)[C@H](Cc2ccccc2)NC(=O)[C@H](CCCCN)NC(=O)[C@H](CCC(N)=O)NC(=O)[C@H](Cc2ccccc2)NC(=O)c2ccc(-c3c4ccc(=[N+](C)C)cc-4oc4cc(N(C)C)ccc34)c(C(=O)[O-])c2)C(=O)N[C@@H]([C@@H](C)CC)C(=O)N[C@@H](CCC(N)=O)C(=O)NCC(=O)N1)[C@@H](C)CC)C(=O)N[C@@H](CC(=O)O)C(=O)N1CCC[C@H]1C(=O)N[C@@H](CCC(=O)O)C(=O)N[C@]1(C)CCCC=CCCC[C@@](C)(C(=O)N[C@@H](CC(C)C)C(=O)N[C@@H](CC(C)C)C(=O)N[C@@H](C)C(=O)N[C@@H](CO)C(=O)N[C@H](C(=O)O)[C@@H](C)O)NC(=O)[C@H](CCCCN)NC(=O)[C@H]([C@@H](C)CC)NC1=O [compound 4] (X1-FQKFLDRRRSFR[S5]IQG[S5]ISKIDPE[R5]IK[S5]LLAST-OH; staple 13-17, 25-28)",Kd,[1],5 nM
same,fold lower Kd with His-MYC3-FLAG than that of 1,[1]; ratio of Kd of 1 to Kd of the peptide,42 fold
same,Ki,[2],71 nM
same,bioactivity on marker gene expression in MpMYC-Y knockout mutant mpmycy,[3],completely abolished
same,MeJA-triggered accumulation of p-coumaroyl agmatine (CouAgm) compared to MeJA alone,[4],significantly enhanced
same,"MeJA-triggered glucosinolate (glucobrassicin, i-3ym) accumulation",[4],significantly suppressed
same,Kd,[5],105 nM
same,effect on MeJA growth inhibitory effects (root length),[6],partially suppressed
same,fold lower Kd with MpMYC-Y than 1,[7],46 fold
same,effect on OPDA growth inhibitory effects (plant area),[8],partially suppressed
same,Kd,[9],116 nM
same,"marker gene expression, peptide alone","[10]; 7-day-old Col-0, 4 (10 µM) alone without MeJA, 2 or 8 h",almost no effects
same,expression of ORA59 and ACT (EIN3/EIL1-marker genes),"[10]; 7-day-old Col-0, 4 (10 µM) with MeJA (50 µM), 2 or 8 h",activated
same,"MeJA-induced expression of MYC-mediated marker genes (VSP2, AOS, OPR3, MYC2)","[10]; 7-day-old Col-0, 4 (10 µM) with MeJA (50 µM), 2 or 8 h, n = 3 or 4",significantly suppressed
same,expression of PDF1.2 (EIN3/EIL1-mediated marker gene) compared with MeJA alone,"[10]; 7-day-old Col-0, 4 (10 µM) with MeJA (50 µM), 8 h",strongly activated
same,expression pattern of VSP2 and PDF1.2 on myc234 compared to MeJA alone,"[10]; MYC triple mutant myc234, 4 (10 µM) with MeJA (50 µM), 8 h, n = 4",did not significantly change
same,expression pattern of VSP2 and PDF1.2 on ein2-1 compared to MeJA alone,"[10]; ein2-1 mutant, 4 (10 µM) with MeJA (50 µM), 8 h, n = 3 or 4",did not significantly change
